For data set [1], the target named is Phosphatidylinositol 4-kinase beta (Homo sapiens, UniProt Q9UBF8). The data set is described as follows: Inhibition of recombinant human full length GST-tagged PI4K3beta expressed in baculovirus expression system using PI lipid kinase substrate after 60 mins by ADP-Glo assay.
The test system of data set [2] is Salmonella typhimurium. The data set can be described thus: Genotoxicity in Salmonella typhimurium TA1537 up to 1000 uM after 2 days in presence or absence of liver S9 fraction by Ames test. The data set is classed as toxicity, organism-based. To be noted: salmonella enterica subsp. enterica serovar typhimurium, s9, 48 h. The method, boiled down: (§1)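 MiniAMES (MPF format) with Salmonella typhimurium TA98, TA100 and TA1537, with and without S9 metabolic activation. 2-day incubation, top concentration 1000 µM.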
Background: The Ames test detects mutagens through reverse mutation in bacteria.

For data set [3], the system named is Salmonella typhimurium. The data set can be described thus: Genotoxicity in Salmonella typhimurium TA98 up to 1000 uM after 2 days in presence or absence of liver S9 fraction by Ames test. The data set is classed as toxicity, organism-based. The conditions noted are these: salmonella enterica subsp. enterica serovar typhimurium, s9, 48 h. The method, boiled down: as §1

Data set [4] has as its system Salmonella typhimurium. The data set can be described thus: Genotoxicity in Salmonella typhimurium TA100 up to 1000 uM after 2 days in presence or absence of liver S9 fraction by Ames test. The conditions noted are these: salmonella enterica subsp. enterica serovar typhimurium, s9, 48 h. The data set is classed as toxicity, organism-based. The method, boiled down:
as §1

Data set [5] concerns the target Voltage-gated inwardly rectifying potassium channel KCNH2 (Homo sapiens, UniProt Q12809).
For another data set, the target named is Cytochrome P450 3A4 (Homo sapiens, UniProt P08684).
For data set [6] the following is noted: buffer, pH 7.4, 1.5 h.
Data set [7] in a line: in vitro. To be noted: human, liver microsomes.
Data set [8] can be described thus: in vitro. To be noted: mouse, liver microsomes.
Data set [9] is described as follows: physchem.
Data set [10] is described as follows: Thermodynamic solubility of the compound in pH 7.4 solution after 90 mins by UVLC-MS analysis. The conditions noted are these: pH 7.4 solution, pH 7.4; read-out: Therm_solubility. The data set is classed as physicochemical.
A short description of data set [11]: Fraction unbound in mouse blood. The data set is classed as ADME, tissue-based.
Data set [12] is described as follows: Apparent clearance in Balb/c mouse at 10 mg/kg, po after 1 hr. The data set is classed as ADME, organism-based. To be noted: in vivo.
Data set [13] relates to Mus musculus. The data set can be described thus: Unbound AUC (infinity) in Balb/c mouse at 10 mg/kg, po after 1 hr. The data set is classed as ADME, organism-based. The conditions noted are these: in vivo.
Data set [14] has as its system Mus musculus. The data set can be described thus: Unbound Cmax in Balb/c mouse at 10 mg/kg, po after 1 hr. The data set is classed as ADME, organism-based. To be noted: in vivo.
Data set [15] can be described thus: Clearance in Balb/c mouse at 1 mg/kg, iv. The conditions noted are these: Balb/c, in vivo. The data set is classed as ADME, organism-based. The method in brief:
(§2)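 Intravenous PK in male Balb/C mice, n=3, at 1 mpk. Vehicle was 30% DMA or 15% NMP, depending on the compound.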

Data set [16] relates to Mus musculus. The data set is described as follows: Unbound AUC in Balb/c mouse at 1 mg/kg, iv. The data set is classed as ADME, organism-based. To be noted: in vivo. The method, boiled down: as §2
The nature of data set [17]: Half life in Balb/c mouse at 1 mg/kg, iv. Type of data set: ADME, organism-based. To be noted: Balb/c, in vivo. The method in brief: as §2
Data set [18] in a line: Volume of distribution at steady state in Balb/c mouse at 1 mg/kg, iv. Type of data set: ADME, organism-based. To be noted: Balb/c, in vivo, read-out: Vdss. The method, boiled down: as §2
A short description of data set [19]: Oral bioavailability in Balb/c mouse at 10 mg/kg after 1 hr. Type of data set: ADME, organism-based. The conditions noted are these: Balb/c, in vivo. The method, boiled down:
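Male Balb/C mice, n=3. Oral dose of 10 mpk as a homogeneous suspension of crystalline solid in 0.1% Tween 80, 0.1% silicone antifoam, 1% methylcellulose (400 cps) in water. I.v. dose of 1 mpk in 30% DMA or 15% NMP, depending on the compound. Bioavailability was extrapolated from the i.v./p.o. experiments.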

Data set [20] relates to Salmonella typhimurium. The data set is described as follows: Genotoxicity in Salmonella typhimurium TA1537 up to 2000 uM after 2 days in presence or absence of liver S9 fraction by Ames test. The data set is classed as toxicity, organism-based. To be noted: salmonella enterica subsp. enterica serovar typhimurium, s9, 48 h. The method, boiled down:
(§3)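 Ames MPF format with Salmonella typhimurium TA98, TA100, TA1535, TA1537 and E. coli uvrA. Run with and without metabolic activation (S9), 2-day incubation, up to 2000 µM.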

Data set [21] relates to Salmonella typhimurium. The data set can be described thus: Genotoxicity in Salmonella typhimurium TA1535 up to 2000 uM after 2 days in presence or absence of liver S9 fraction by Ames test. Type of data set: toxicity, organism-based. The conditions noted are these: salmonella enterica subsp. enterica serovar typhimurium, s9, 48 h. The method in brief: as §3
Data set [22] relates to Salmonella typhimurium. The data set is described as follows: Genotoxicity in Salmonella typhimurium TA98 up to 2000 uM after 2 days in presence or absence of liver S9 fraction by Ames test. To be noted: salmonella enterica subsp. enterica serovar typhimurium, s9, 48 h. Type of data set: toxicity, organism-based. The method, boiled down:
as §3

Data set [23] relates to Salmonella typhimurium. The data set is described as follows: Genotoxicity in Salmonella typhimurium TA100 up to 2000 uM after 2 days in presence or absence of liver S9 fraction by Ames test. The data set is classed as toxicity, organism-based. The conditions noted are these: salmonella enterica subsp. enterica serovar typhimurium, s9, 48 h. The method, boiled down:
as §3

The test system of another data set is Escherichia coli. The data set is described as follows: Genotoxicity in Escherichia coli uvrA up to 2000 uM after 2 days in presence or absence of liver S9 fraction by Ames test. Type of data set: toxicity, organism-based. The conditions noted are these: s9, 48 h. The method in brief: as §3
For data set [24], the system named is Mus musculus. The data set is described as follows: Inhibition of allograft rejection in Balb/c mouse heterotopic cardiac transplantation model using C57BL/6 as cardiac donor assessed as long-term graft survival rate by measuring cardiac allograft function by daily palpitation at 5 mg/kg, po qd for 28 days. The data set is classed as functional, organism-based. The conditions noted are these: in the assay text read “for 14 days” for “for 28 days”. The method, boiled down: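 Heterotopic cardiac allografts from C57BL/6 donors into Balb/C recipients. Recipients received 5 mpk as a homogeneous suspension in 0.1% Tween 80, 0.1% silicone antifoam, 1% methylcellulose (400 cps), or vehicle alone, by oral gavage once daily. Survival was compared with vehicle; rejection was indicated when the graft stopped beating.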

The nature of data set [25]: physchem. To be noted: phosphate buffer, pH 7.4.

The record followed here is ChEMBL document CHEMBL4190408 (J Med Chem, 2018).

pIC50: −log10 of the molar value. ≈ marks a conversion by molar mass, not a printed value. Calls of active or inactive are those of the source. The rule behind the calls is not given here.

As usually defined, the pIC50 is the negative decadic logarithm of the IC50, by convention in mol/L. For orientation: logD means lipophilicity at a set pH, counting ionised and neutral species. In general, microsomal CLint refers to the rate of metabolic loss divided by the concentration. Lower therefore signals greater metabolic stability. By kinetic solubility is commonly meant solubility judged after dilution from a stock solution rather than from solid. By fraction unbound is commonly meant the share of the substance not bound to proteins or other matrix. High values mean weak binding, low ones extensive binding. For orientation: CL/F means the apparent clearance, not corrected for the fraction that reaches the circulation. One may read the clearance as a measure of how efficiently the substance is removed, as volume per time. Higher therefore signals efficient removal. The term half-life denotes how long it takes for the measured level to halve. A high value points to slow decline. A word on the bioavailability: it is dose-corrected exposure relative to a reference, in per cent. Lower therefore signals poor availability.

Sequence of Voltage-gated inwardly rectifying potassium channel KCNH2 (Q12809 whole entry): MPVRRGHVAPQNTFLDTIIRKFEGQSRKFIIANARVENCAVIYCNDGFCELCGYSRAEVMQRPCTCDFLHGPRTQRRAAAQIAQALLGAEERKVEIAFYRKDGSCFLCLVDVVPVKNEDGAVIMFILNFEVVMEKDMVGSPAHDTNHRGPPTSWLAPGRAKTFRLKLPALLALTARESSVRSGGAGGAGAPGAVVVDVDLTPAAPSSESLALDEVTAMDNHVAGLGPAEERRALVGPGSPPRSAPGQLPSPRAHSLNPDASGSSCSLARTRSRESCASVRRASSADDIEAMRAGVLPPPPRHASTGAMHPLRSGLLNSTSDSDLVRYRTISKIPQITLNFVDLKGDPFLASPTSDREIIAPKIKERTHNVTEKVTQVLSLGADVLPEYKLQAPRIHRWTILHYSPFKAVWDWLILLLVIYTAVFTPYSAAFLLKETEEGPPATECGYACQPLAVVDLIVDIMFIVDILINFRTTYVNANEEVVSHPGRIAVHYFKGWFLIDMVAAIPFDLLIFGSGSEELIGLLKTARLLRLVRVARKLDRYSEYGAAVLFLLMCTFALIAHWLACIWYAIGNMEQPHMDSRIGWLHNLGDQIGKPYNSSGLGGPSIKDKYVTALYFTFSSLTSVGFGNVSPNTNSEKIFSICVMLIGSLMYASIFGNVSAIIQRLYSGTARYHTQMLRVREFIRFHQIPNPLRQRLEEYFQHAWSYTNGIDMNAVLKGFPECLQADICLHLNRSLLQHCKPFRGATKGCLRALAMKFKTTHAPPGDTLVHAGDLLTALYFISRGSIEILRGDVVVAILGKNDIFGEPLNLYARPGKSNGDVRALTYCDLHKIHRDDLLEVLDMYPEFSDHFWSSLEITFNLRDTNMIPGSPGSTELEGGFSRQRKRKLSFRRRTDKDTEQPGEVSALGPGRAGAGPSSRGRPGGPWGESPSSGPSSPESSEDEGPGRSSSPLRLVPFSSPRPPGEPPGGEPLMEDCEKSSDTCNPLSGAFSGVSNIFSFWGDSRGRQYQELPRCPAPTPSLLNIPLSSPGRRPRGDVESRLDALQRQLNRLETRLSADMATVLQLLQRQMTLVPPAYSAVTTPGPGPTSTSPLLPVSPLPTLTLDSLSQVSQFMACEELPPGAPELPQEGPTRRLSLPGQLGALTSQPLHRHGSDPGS
Sequence of Phosphatidylinositol 4-kinase beta (Q9UBF8 whole entry): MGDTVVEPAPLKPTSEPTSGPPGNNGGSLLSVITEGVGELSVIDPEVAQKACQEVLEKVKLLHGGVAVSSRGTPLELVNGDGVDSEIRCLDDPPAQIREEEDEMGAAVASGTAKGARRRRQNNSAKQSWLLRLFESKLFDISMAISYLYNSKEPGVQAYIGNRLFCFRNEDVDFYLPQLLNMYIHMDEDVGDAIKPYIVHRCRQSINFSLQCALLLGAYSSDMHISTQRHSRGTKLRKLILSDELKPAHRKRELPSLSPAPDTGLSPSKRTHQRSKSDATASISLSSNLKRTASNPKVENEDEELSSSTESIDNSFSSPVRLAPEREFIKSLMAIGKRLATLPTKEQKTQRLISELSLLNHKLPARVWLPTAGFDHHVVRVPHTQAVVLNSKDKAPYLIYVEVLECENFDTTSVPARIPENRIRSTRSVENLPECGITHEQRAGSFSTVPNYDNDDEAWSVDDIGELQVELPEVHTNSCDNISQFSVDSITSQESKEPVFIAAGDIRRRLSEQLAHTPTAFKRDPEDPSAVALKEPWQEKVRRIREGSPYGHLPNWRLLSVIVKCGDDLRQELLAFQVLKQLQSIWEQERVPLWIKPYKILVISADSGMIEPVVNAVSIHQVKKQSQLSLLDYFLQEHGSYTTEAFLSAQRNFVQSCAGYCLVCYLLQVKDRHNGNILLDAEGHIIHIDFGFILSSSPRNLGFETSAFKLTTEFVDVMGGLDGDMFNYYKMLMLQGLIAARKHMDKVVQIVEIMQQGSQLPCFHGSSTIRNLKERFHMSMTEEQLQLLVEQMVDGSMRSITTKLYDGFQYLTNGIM
Sequence of Cytochrome P450 3A4 (P08684 whole entry): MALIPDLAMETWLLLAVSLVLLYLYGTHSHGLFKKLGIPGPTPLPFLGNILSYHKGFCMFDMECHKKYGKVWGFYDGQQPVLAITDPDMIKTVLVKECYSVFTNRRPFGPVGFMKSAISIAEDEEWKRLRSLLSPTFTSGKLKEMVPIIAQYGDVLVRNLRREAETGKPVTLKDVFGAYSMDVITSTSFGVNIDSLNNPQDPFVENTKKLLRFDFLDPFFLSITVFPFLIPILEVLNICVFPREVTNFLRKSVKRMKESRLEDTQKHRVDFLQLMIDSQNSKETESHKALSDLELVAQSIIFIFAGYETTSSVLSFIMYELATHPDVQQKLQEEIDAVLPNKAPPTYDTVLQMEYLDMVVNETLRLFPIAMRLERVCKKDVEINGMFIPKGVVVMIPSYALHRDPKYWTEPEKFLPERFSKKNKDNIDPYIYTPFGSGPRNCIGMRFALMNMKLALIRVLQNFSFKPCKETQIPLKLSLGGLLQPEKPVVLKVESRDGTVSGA

`COc1ccc(NC(=O)C2CCN(c3nc(N)nc4scnc34)CC2)cc1`: the pIC50 in data set [1] was below 5.22.

In the case of `COc1ccc(N)c(C)c1.Cl`, the Activity result in the data set on Salmonella typhimurium [2], with Salmonella typhimurium [3] and with Salmonella typhimurium [4] was “Non-Toxic” each time.

As to `COc1ccc(NC(=O)N2CCN(c3nc(N)nc4sc(-c5ccccc5)nc34)CC2)cc1`, the pIC50 in data set [5] was 5.77; on Cytochrome P450 3A4, below 4.70. Moreover, in [6], the logD result was “Nd(Insoluble)”. The intrinsic metabolic clearance (microsomal CLint) at 0.75 h, 3 µM in the data set “in vitro [7]” was 13 µL/min/mg; in the data set “in vitro [8]”, 20 µL/min/mg. The kinetic solubility at 1.5 h in “physchem [9]” (buffer, pH 7.4) turned out to be 6 µM (≈ 2.77 µg/mL).

For the molecule `COc1ccc(NC(=O)N2CCN(c3nc(N)nc4c3cnn4C)[C@@H](C)C2)c(C)c1`, the solubility thermodynamic at 1.5 h in [10] stood at 110 µM (≈ 45.2 µg/mL). In data set [11], this molecule showed a fraction unbound of 0.09. The CL/F in [12] was 5.3 mL/min/kg. The fAUC amounted to 6.941 µM·h in the data set with Mus musculus [13] and 0.684 µM·h with Mus musculus [16]. For the same molecule, the fCmax in the data set on Mus musculus [14] is listed as 2113 nM. The clearance in [15] stood at 5 mL/min/kg. Also, the half-life in [17] is 1.4 h. In addition, the Vd in data set [18] was 0.6 L/kg. This molecule also yielded a bioavailability in data set [19] of 100%. Further, the Activity result in the data set with Salmonella typhimurium [20], with Salmonella typhimurium [21], in the data set with Salmonella typhimurium [22], in the data set on Salmonella typhimurium [23] and in the data set with Escherichia coli was “Non-Toxic” each time. Besides, the outcome in the data set with Mus musculus [24] was Active. The values for the microsomal CLint at 0.75 h, 3 µM in “in vitro [7]” and in “in vitro [8]” were 4 µL/min/mg and 6 µL/min/mg, respectively. This molecule also yielded a logD at 1.5 h in “physchem [25]” of 1.47. Moreover, the kinetic solubility at 1.5 h in “physchem [9]” (pH 7.4 solution) was above 350 µM.
